# Source: ChEMBL document CHEMBL3286242, “Design, synthesis and biological evaluation of arylcinnamide hybrid derivatives as novel anticancer agents” (Eur J Med Chem, 2014)
# pIC50: −log10 of the molar value. The source made the active and inactive calls. No cut-off for these calls is given here.
# How the values were obtained:
# [1] = tested on: CCRF-CEM; assay: Cytotoxicity against human CEM cells assessed as growth inhibition after 72 hrs by MTT assay; assay type: functional, cell-based
# [2] = tested on: HT-29; assay: Cytotoxicity against human HT-29 cells assessed as growth inhibition after 72 hrs by MTT assay; assay type: functional, cell-based; conditions: HT-29, 72 h
# [3] = tested on: HeLa; assay: Induction of apoptosis in human HeLa cells assessed as reduction in Mcl-1 protein expression at 2.5 uM after 48 hrs by Western blotting analysis; assay type: functional, cell-based
# In short: (§1)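 HeLa cells treated at indicated concentrations and times; washed in cold PBS, lysed 30 min at 0 °C, cleared at 15 000 × g; 20 μg protein resolved on 7.5–15% gradient SDS-PAGE, blotted to PVDF, primary antibodies 2 h room temperature, peroxidase secondary 60 min, ECL detection; β-actin reprobe for loading.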
# [4] = tested on: HeLa; assay: Induction of apoptosis in human HeLa cells assessed as PARP cleavage after 24 to 48 hrs by Western blotting analysis; assay type: functional, cell-based; in short: as §1
# [5] = molecular target: Tubulin (Homo sapiens) (UniProt P68371+Q9H4B7+P0DPH7+P68366+Q13509+Q71U36+P04350+Q3ZCM7+P07437+P68363+Q9BQE3+Q6PEY2+Q13885+Q9BVA1+Q9BUF5); assay: Inhibition of tubulin polymerization in human HeLa cells assessed as microtubule disruption at 2.5 to 5 uM after 24 hrs by immunofluorescence microscopy relative to untreated control; assay type: cell-based
# In short: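 HeLa cells exposed 24 h to 2.5 or 5.0 μM versus untreated; fixed in cold 4% formaldehyde 15 min, stained with anti-β-tubulin monoclonal (1:1000) and Alexa secondary (1:2000), DAPI counterstain; imaged by confocal microscopy at 20×.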
# [6] = tested on: HeLa; assay: Induction of apoptosis in human HeLa cells assessed as reduction in Bcl-2 protein expression at 1 to 2.5 uM by Western blotting analysis; assay type: functional, cell-based; conditions: TDE = time-dependent effect; in short: as §1
# [7] = tested on: LoVo; assay: Cytotoxicity against human LoVo cells assessed as growth inhibition after 72 hrs by MTT assay; assay type: functional, cell-based
# [8] = Cytotoxicity against human CEM/VBL100 cells assessed as growth inhibition after 72 hrs by MTT assay; assay type: functional, cell-based; conditions: CEM/VBL100, 72 h
# [9] = tested on: HeLa; assay: Induction of apoptosis in human HeLa cells assessed as caspase-9 activation at 1 to 2.5 uM after 24 to 48 hrs by Western blotting analysis; assay type: functional, cell-based; in short: as §1
# [10] = tested on: HeLa; assay: Cytotoxicity against human HeLa cells assessed as growth inhibition after 72 hrs by MTT assay; assay type: functional, cell-based
# [11] = Selectivity ratio of IC50 for human resting PBMC to IC50 for human Jurkat cells; assay type: ADME, cell-based; conditions: resting PBMC versus Jurkat cells, read-out: Ratio IC50
# [12] = tested on: HeLa; assay: Induction of apoptosis in human HeLa cells at 0.62 to 5 uM after 24 to 48 hrs by Annexin V/FITC staining-based flow cytometry; assay type: functional, cell-based
# In short: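 HeLa cells treated 24 or 48 h at indicated concentrations, then stained with annexin-V-FITC plus PI; flow cytometry with 488 nm excitation, 525 and 585 nm emission; live, early/late apoptotic and necrotic populations distinguished; means of three independent experiments.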
# [13] = tested on: HeLa; assay: Induction of apoptosis in human HeLa cells assessed as caspase activation at 2.5 uM after 48 hrs in presence of pan-caspase inhibitor z-VAD.fmk; assay type: functional, cell-based
# In short: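 HeLa cells given 2.5 μM compound for 48 h with or without 100 μM z-VAD.fmk pan-caspase inhibitor; viability measured; means ± SEM of three independent experiments, Student's t-test.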
# [14] = Cytotoxicity against human LoVo/DX cells assessed as growth inhibition after 72 hrs by MTT assay; assay type: functional, cell-based
# [15] = tested on: HeLa; assay: Induction of apoptosis in human HeLa cells assessed as increase in Bid protein expression at 1 uM after 24 hrs by Western blotting analysis; assay type: functional, cell-based
# [16] = molecular target: Tubulin (Bos taurus) (UniProt Q6B856+Q862L2+Q862F3); assay: Inhibition of bovine brain tubulin polymerization at 20 uM by turbidimetry
# In short: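 Purified bovine brain tubulin (10 μM) preincubated with compound in glutamate buffer at 30 °C, cooled to 0 °C, GTP added, then warmed to 30 °C in cuvettes; assembly followed turbidimetrically; concentrations up to 20 μM.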
# [17] = tested on: HeLa; assay: Induction of apoptosis in human HeLa cells assessed as PARP cleavage at 1 to 2.5 uM by Western blotting analysis; assay type: functional, cell-based; conditions: TDE = time-dependent effect; in short: as §1
# [18] = tested on: HeLa; assay: Cell cycle arrest in human HeLa cells assessed as accumulation at G2/M phase after 24 hrs by propidium iodide staining-based flow cytometry; assay type: functional
# In short: (§2)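 HeLa cells in exponential growth (2.5 × 10^5) treated 24 h at various concentrations; ethanol-fixed (70%, ice-cold), lysed with RNase A/0.1% Triton X-100, PI-stained; DNA content by flow cytometry, phase percentages from DNA histograms.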
# [19] = tested on: HeLa; assay: Induction of apoptosis in human HeLa cells assessed as increase in Bax protein expression at 1 to 2.5 uM after 24 to 48 hrs by Western blotting analysis; assay type: functional, cell-based
# [20] = tested on: HeLa; assay: Induction of apoptosis in human HeLa cells assessed as caspase-3 activation after 24 to 48 hrs by Western blotting analysis; assay type: functional, cell-based; in short: as §1
# [21] = Cytotoxicity against human SEM cells assessed as growth inhibition after 72 hrs by MTT assay; assay type: functional, cell-based
# [22] = tested on: HeLa; assay: Cell cycle arrest in human HeLa cells assessed as reduction in S phase after 24 hrs by propidium iodide staining-based flow cytometry; assay type: functional; in short: as §2
# [23] = Selectivity ratio of IC50 for human resting PBMC to IC50 for human CEM cells; assay type: ADME, cell-based, CCRF-CEM; conditions: resting PBMC versus CEM cells, read-out: Ratio IC50
# [24] = tested on: MCF7; assay: Cytotoxicity against human MCF7 cells assessed as growth inhibition after 72 hrs by MTT assay; assay type: functional, cell-based; conditions: MCF7, 72 h
# [25] = tested on: HeLa; assay: Induction of apoptosis in human HeLa cells assessed as caspase-8 activation at 1 to 2.5 uM after 24 to 48 hrs by Western blotting analysis; assay type: functional, cell-based; in short: as §1
# [26] = tested on: HeLa; assay: Induction of apoptosis in human HeLa cells assessed as GSH depletion after 24 hrs by CMFDA staining-based flow cytometry; assay type: functional, cell-based
# In short: (§3)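 HeLa cells treated 24 h with compound, alone or with 100 μM NAC; harvested and loaded with 5 μM CMFDA, 30 min at 37 °C; intracellular GSH read as CMFDA fluorescence by flow cytometry; means ± SEM.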
# [27] = tested on: PBMC; assay: Cytotoxicity against human PHA-stimulated PBMC assessed as growth inhibition after 72 hrs by MTT assay; assay type: functional, cell-based
# [28] = tested on: Jurkat; assay: Cytotoxicity against human Jurkat cells assessed as growth inhibition after 72 hrs by MTT assay; assay type: functional, cell-based
# [29] = tested on: HeLa; assay: Induction of DNA damage in human HeLa cells assessed as increase in gammaH2A.X protein expression at 1 to 2.5 uM after 48 hrs by Western blotting analysis; assay type: functional, cell-based
# [30] = tested on: HeLa; assay: Induction of apoptosis in human HeLa cells assessed as increase in Bak protein expression at 1 to 2.5 uM after 24 to 48 hrs by Western blotting analysis; assay type: functional, cell-based
# [31] = tested on: HeLa; assay: Induction of apoptosis in human HeLa cells assessed as caspase-3 activation at 1 to 2.5 uM by Western blotting analysis; assay type: functional, cell-based; conditions: TDE = time-dependent effect; in short: as §1
# [32] = tested on: LoVo; assay: Resistance ratio of IC50 for human LoVo/DX cells to IC50 for human LoVo cells; assay type: functional
# In short: (§4)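 Ratio of IC50 in resistant line to IC50 in parental line (CEMVbl-100/CEM; LoVoDoxo/LoVo), each IC50 from 72 h MTT dose–response curves, ≥3 independent experiments.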
# [33] = tested on: HeLa; assay: Induction of apoptosis in human HeLa cells assessed as GSH depletion at 1 to 2.5 uM after 24 hrs by CMFDA staining-based flow cytometry in presence of N-acetylcysteine; assay type: functional, cell-based; in short: as §3
# [34] = tested on: HeLa; assay: Induction of apoptosis in human HeLa cells assessed as reduction in Bcl-2 protein expression at 1 to 2.5 uM after 48 hrs by Western blotting analysis; assay type: functional, cell-based; in short: as §1
# [35] = tested on: CCRF-CEM; assay: Resistance ratio of IC50 for human CEM/VBL100 cells to IC50 for human CEM cells; assay type: functional; in short: as §4
# [36] = tested on: PBMC; assay: Cytotoxicity against human resting PBMC assessed as growth inhibition after 72 hrs by MTT assay; assay type: cell-based
# In short: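 Healthy-donor PBMC from Lymphoprep gradient, rested overnight in RPMI-1640/10% FBS; non-adherent cells at 5 × 10^5 cells/mL without PHA, treated 72 h with varying concentrations; viability by MTT; IC50 mean ± SEM, three separate experiments.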
# [37] = tested on: L1210; assay: Cytotoxicity against mouse L1210 cells; assay type: functional, cell-based
structure (smiles),measurement,setting,value
C=C(Br)C(=O)Nc1cccc(/C=C/C(=O)Nc2ccc(N3CCOCC3)cc2)c1,pIC50,[1],6.21
same,pIC50,[2],5.80
same,Activity,[3],Active
same,Activity,[4],Dose-dependent effect
same,inhibition,[5],inactive
same,Activity,[6],tde
same,pIC50,[7],6.29
same,pIC50,[8],6.39
same,Activity,[9],inactive
same,pIC50,[10],6.37
same,selectivity ratio,[11],10
same,Activity,[12],Active
same,Activity,[13],inactive
same,pIC50,[14],5.98
same,Activity,[15],inactive
same,inhibition,[16],inactive
same,Activity,[17],tde
same,Activity,[18],Dose-dependent effect
same,Activity,[19],inactive
same,Activity,[20],Dose-dependent effect
same,pIC50,[21],7.24
same,Activity,[22],Active
same,selectivity ratio,[23],10
same,pIC50,[24],5.59
same,Activity,[25],Active
same,Activity,[26],Dose-dependent effect
same,pIC50,[27],6.30
same,pIC50,[28],7.40
same,Activity,[29],Active
same,Activity,[30],inactive
same,Activity,[31],tde
same,Ratio IC50,[32],2
same,Activity,[33],inactive
same,Activity,[34],Active
same,Ratio IC50,[35],0.7
same,pIC50,[36],5.40
C=C(Br)C(=O)O,pIC50,[37],< 3.92
